Data from ChEMBL document CHEMBL1155163, “Deoxyribonucleoside kinases activate nucleoside antibiotics in severely pathogenic bacteria” (Antimicrob Agents Chemother, 2007).
Converted amounts (≈) assume the structure as drawn. The source made the active and inactive calls. No cut-off for these calls is given here.

B1: Deoxyadenosine kinase (Staphylococcus aureus), Q0H0H0 (protein)
chain: MNNYGIPQNAIITIAGTVGVGKSTLTQALADKLNFKTSFENVEHNPYLDKFYSDFERWSFHLQIYFLAERFKEQKRMFEYGGGFVQDRSIYEDVDIFAKMHEEEGTMSKEDFKTYSDLFNAMVMTPYFPKPDVMIYLECNYDEVIDRIIERGREMEINTDPEYWKKLFKRYDDWINSFNACPVVRININEYDIHKDPESLNPMINKIARIIQTYRQVDTR
B2: Deoxyguanosine kinase (Staphylococcus aureus), Q0H0G8 (protein)
chain: MNKPFIAIEGPIGVGKSSLAHKLSQTLDFYEEKEIITENPFLSDFYEDISKWSFQTEMFFLCNRYKQFQDVTQLNQGVVSDYHIHKNKIFAKNTLSSVEFQKFSKIYDILTEDMIMPNMIIFLDADLDVLKSRIAKRNRSFEHQIEDEYLLKLKKDYREYYESLQSNGSNVVLIDTTSIDFLKNEQDYEDILHIILPMIGDITNE
B3: Thymidine kinase (Staphylococcus aureus), Q0H0G9 (protein)
chain: MYETYHSGWIECITGSMFSGKSEELIRRLRRGIYAKQKVVVFKPAIDDRYHKEKVVSHNGNAIEAINISKASEIMTHDLTNVDVIGIDEVQFFDDEIVSIVEKLSADGHRVIVAGLDMDFRGEPFEPMPKLMAVSEQVTKLQAVCAVCGSSSSRTQRLINGKPAKIDDPIILVGANESYEPRCRAHHIVAPSDNNKEEL

Columns and labels:
[1] = tested on: Streptococcus sp.; test: Antimicrobial activity against Streptococcus sp. 07686-2 after 20 hrs; format: functional
In short: (§1)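 Organisms taken from overnight Columbia blood agar, adjusted to McFarland 0.5 in 0.9% NaCl, diluted a further 10-fold, then spotted on Mueller-Hinton agar containing graded nucleoside analog concentrations. Incubated 20 h at 37°C. MIC is the lowest concentration fully inhibiting growth, judged visually.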

[2] = tested on: Streptococcus sp.; test: Antimicrobial activity against Streptococcus sp. 07706-1 after 20 hrs; format: functional; in short: as §1
[3] = tested on: Escherichia coli; test: Antimicrobial activity against Escherichia coli ATCC 25922 after 20 hrs; format: functional; conditions: ATCC 25922, 20 h; in short: as §1
[4] = tested on: Staphylococcus aureus; test: Antimicrobial activity against Staphylococcus aureus ATCC 29213 after 20 hrs; format: functional; conditions: ATCC 29213, 20 h; in short: as §1
[5] = tested on: Staphylococcus aureus; test: Antimicrobial activity against Staphylococcus aureus CCM 885 after 20 hrs; format: functional; conditions: CCM 885, 20 h; in short: as §1
[6] = tested on: Streptococcus sp.; test: Antimicrobial activity against Streptococcus sp. 07941-1 after 20 hrs; format: functional; in short: as §1
[7] = tested on: Escherichia coli; test: Antibacterial activity against […] kinase-deficient Escherichia coli KY895 expressing Staphylococcus aureus recombinant deoxyadenosine kinase; format: functional
[8] = tested on: Escherichia coli; test: Antibacterial activity against […] kinase-deficient Escherichia coli KY895 expressing Streptococcus pyogenes recombinant deoxyadenosine kinase; format: functional
[9] = tested on: Escherichia coli; test: Antibacterial activity against […] kinase-deficient Escherichia coli KY895 expressing Staphylococcus aureus recombinant thymidine kinase; format: functional
[10] = tested on: Escherichia coli; test: Antibacterial activity against […] kinase-deficient Escherichia coli KY895 expressing Streptococcus pyogenes recombinant thymidine kinase; format: functional
[11] = tested on: Escherichia coli; test: Antibacterial activity against […] kinase-deficient Escherichia coli KY895 expressing Staphylococcus aureus recombinant deoxyguanosine kinase; format: functional, organism-based
[12] = tested on: Streptococcus pyogenes; test: Antimicrobial activity against Streptococcus pyogenes AP1 after 20 hrs; format: functional; conditions: AP1, 20 h; in short: as §1
[13] = tested on: Streptococcus pyogenes; test: Antibacterial activity against 2.5 x 10^6 CFU Streptococcus pyogenes AP1-infected BALB/c mouse assessed as protection against bacterial dissemination in spleen at 100 ug, ip administered 6 hrs after bacterial infection and measured after 24 hrs postinfection; format: functional, organism-based
[14] = tested on: Streptococcus pyogenes; test: Antibacterial activity against 1 x 10^7 CFU Streptococcus pyogenes AP1-infected BALB/c mouse assessed as survival at 100 ug, ip after 5 days; format: functional
In short: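 Adult female BALB/c mice (~20 g), six per group, given ip 1 x 10^7 CFU of mid-exponential S. pyogenes AP1 (OD620 0.5, washed, in PBS). 6 h later, ip 100 µg drug or 100 µl PBS. Survival followed at regular intervals. Survivors sacrificed at 5 days. Inoculum checked by blood-agar colony counts.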

[15] = tested on: Staphylococcus aureus; test: Antibacterial activity against exponentially growing Staphylococcus aureus ATCC 29213 at 0.002 ug/ml after 3 hrs by viable count susceptibility assay; format: functional, organism-based
In short: (§2)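 Cells grown overnight in Todd-Hewitt broth at 37°C with 5% CO2, subcultured to OD620 0.4, washed twice and diluted 1,000-fold in 10 mM Tris-HCl pH 7.5, 5 mM glucose, 10% Todd-Hewitt. Stopped with ice-cold buffer; duplicate plating on Todd-Hewitt agar for viable counts.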

[16] = tested on: Streptococcus pyogenes; test: Antibacterial activity against exponentially growing Streptococcus pyogenes AP1 at 0.2 ug/ml after 3 hrs by viable count susceptibility assay; format: functional, organism-based; in short: as §2
[17] = substrate: Nc1ncnc2c1ncn2[C@H]1C[C@H](O)[C@@H](CO)O1; test: (§3) Activity of Staphylococcus aureus CCM 885 recombinant deoxyadenosine kinase
In short: (§4)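 Recombinant S. aureus kinase cut from a GST fusion (pGEX-2T, E. coli BL21) by thrombin. Initial velocities taken from four time samples in a DE-81 filter-paper assay with tritiated substrates at varied concentrations. Fits by nonlinear regression to Michaelis-Menten, or to the substrate-inhibition equation where needed.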

[18] = substrate: Nc1ccn([C@H]2C[C@H](O)[C@@H](CO)O2)c(=O)n1; test: as §3; in short: as §4
[19] = substrate: Nc1ccn([C@@H]2O[C@H](CO)[C@@H](O)C2(F)F)c(=O)n1; test: as §3; in short: as §4
[20] = substrate: Nc1ncnc2c1ncn2[C@H]1C[C@H](O)[C@@H](CO)O1; test: (§5) Ratio of kcat to Km for Staphylococcus aureus CCM 885 recombinant deoxyadenosine kinase; in short: as §4
[21] = substrate: Nc1ccn([C@H]2C[C@H](O)[C@@H](CO)O2)c(=O)n1; test: as §5; in short: as §4
[22] = substrate: Nc1ccn([C@@H]2O[C@H](CO)[C@@H](O)C2(F)F)c(=O)n1; test: as §5; in short: as §4
[23] = substrate: Nc1nc(O)c2ncn([C@H]3C[C@H](O)[C@@H](CO)O3)c2n1; test: Activity of Staphylococcus aureus CCM 885 recombinant deoxyguanosine kinase; in short: as §4
[24] = substrate: Nc1nc(O)c2ncn([C@H]3C[C@H](O)[C@@H](CO)O3)c2n1; test: Ratio of kcat to Km for Staphylococcus aureus CCM 885 recombinant deoxyguanosine kinase; in short: as §4
[25] = substrate: Cc1cn([C@H]2C[C@H](N=[N+]=[N-])[C@@H](CO)O2)c(=O)[nH]c1=O; test: (§6) Activity of Staphylococcus aureus CCM 885 recombinant thymidine kinase
In short: (§7)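 GST-fused SaTK expressed in E. coli BL21 (100 µM IPTG, 6 h at 25°C), purified on glutathione-Sepharose and cleaved from GST with thrombin. Initial velocities from four time samples, DE-81 filter-paper assay with tritium-labeled deoxyribonucleoside substrates at various concentrations. Michaelis-Menten nonlinear regression.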

[26] = substrate: Cc1cn([C@H]2C[C@H](O)[C@@H](CO)O2)c(=O)[nH]c1=O; test: as §6; in short: as §7
[27] = substrate: Cc1cn([C@H]2C[C@H](N=[N+]=[N-])[C@@H](CO)O2)c(=O)[nH]c1=O; test: (§8) Ratio of kcat to Km for Staphylococcus aureus CCM 885 recombinant thymidine kinase; in short: as §7
[28] = substrate: Cc1cn([C@H]2C[C@H](O)[C@@H](CO)O2)c(=O)[nH]c1=O; test: as §8; in short: as §7

Row | Molecule | MIC [1] [µM] | MIC [2] [µM] | MIC [3] [µM] | MIC [4] [µM] | MIC [5] [µM] | MIC [6] [µM] | further results
1 | Nc1nc(F)nc2c1ncn2[C@@H]1O[C@H](CO)[C@@H](O)[C@@H]1O [FLUDARABINE] | > 100 | > 100 | > 100 | > 100 | > 100 | > 100 | 
2 | Cc1cn([C@H]2C[C@H](N=[N+]=[N-])[C@@H](CO)O2)c(=O)[nH]c1=O [ZIDOVUDINE] | > 316 | > 316 | 10 (≈ 2.67 µg/mL) | > 316 | > 316 | 316 (≈ 84.4 µg/mL) | Activity [7]: inactive; Activity [8]: inactive; MIC [9]: 0.0316 µM; MIC [10]: 0.01 µM; Activity [11]: inactive
3 | CCc1cn([C@H]2C[C@H](O)[C@@H](CO)O2)c(=O)[nH]c1=O [EDOXUDINE] | > 316 | > 316 | > 316 | > 316 | > 316 | > 316 | 
4 | Nc1ccn([C@@H]2O[C@H](CO)[C@@H](O)C2(F)F)c(=O)n1 [GEMCITABINE] | 0.1 (≈ 0.0263 µg/mL) | 0.0316 (≈ 0.00832 µg/mL) | > 1000 | 0.1 (≈ 0.0263 µg/mL) | 0.1 (≈ 0.0263 µg/mL) | 0.01 (≈ 0.00263 µg/mL) | MIC [7]: 0.001 µM; MIC [12]: 0.1 µM (≈ 0.0263 µg/mL); MIC [8]: 0.0316 µM; Activity [13]: Active; Activity [9]: inactive; Activity [14]: 83%; Activity [10]: inactive; Activity [15]: Active; Activity [11]: inactive; Activity [16]: Active
5 | O=c1[nH]c(=O)n([C@H]2C[C@H](O)[C@@H](CO)O2)cc1F [FLOXURIDINE] | 10 (≈ 2.46 µg/mL) | 0.316 (≈ 0.0778 µg/mL) | 1 (≈ 0.246 µg/mL) | 0.01 (≈ 0.00246 µg/mL) | 0.00316 (≈ 0.000778 µg/mL) | 0.1 (≈ 0.0246 µg/mL) | 
6 | Nc1ccn([C@@H]2O[C@H](CO)[C@@H](O)[C@@H]2O)c(=O)n1 [CYTARABINE] | > 1000 | > 1000 | > 1000 | > 1000 | > 1000 | > 1000 | 
7 | Nc1nc(Cl)nc2c1ncn2[C@H]1C[C@H](O)[C@@H](CO)O1 [CLADRIBINE] | 100 (≈ 28.6 µg/mL) | 100 (≈ 28.6 µg/mL) | > 100 | > 100 | > 100 | 100 (≈ 28.6 µg/mL) | 
8 | B1 |  |  |  |  |  |  | Km [17]: 29.2 µM; Vmax [17]: 4.1 U/mg; kcat [17]: 1.82 s⁻¹; Km [18]: 34.4 µM; Vmax [18]: 1.3 U/mg; kcat [18]: 0.56 s⁻¹; Km [19]: 192 µM; Vmax [19]: 0.43 U/mg; kcat [19]: 0.19 s⁻¹; kcat/Km [20]: 6.22 ×10⁴ /M/s; kcat/Km [21]: 1.62 ×10⁴ /M/s; kcat/Km [22]: 9.81 ×10² /M/s
9 | B2 |  |  |  |  |  |  | Km [23]: 1.1 µM; Vmax [23]: 1.4 U/mg; kcat [23]: 0.57 s⁻¹; kcat/Km [24]: 5.17 ×10⁵ /M/s
10 | B3 |  |  |  |  |  |  | Km [25]: 11.6 µM; Vmax [25]: 4 U/mg; kcat [25]: 1.48 s⁻¹; Km [26]: 2.8 µM; Vmax [26]: 1.2 U/mg; kcat [26]: 0.44 s⁻¹; kcat/Km [27]: 1.29 ×10⁵ /M/s; kcat/Km [28]: 1.6 ×10⁵ /M/s
